# High-throughput results (PubChem BioAssay)
# M1 ag: activates the M1 muscarinic receptor; actives 3% (n = 64,000); B-score at 10 µM; AID 626; CHO-M1 cells, Fluo-4 calcium fluorescence, agonist mode; stronger effect = higher value;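 active = fluorescence rise, raw or as B-score row- and column-corrected plate score, outside the 99.7% band of its plate's samples, either direction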
# BAP1 block: blocks human BAP1 ubiquitin-AMC hydrolysis | Q92560 | recombinant BAP1, Ub-AMC hydrolysis fluorescence kinetic; stronger effect = lower value | calls only at 20 µM | actives 0.48% (n = 72,000);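 active = activity remaining at or below 50% of control, provided the compound also passes the data quality filters; inactive = the rest, including low values that fail the filters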;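 also: 100% = DMSO wells rate and 0% = substrate alone blank rate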
# tolC growth inh: growth inhibitors of E. coli BW25113 tolC mutant | actives 2.2% (n = 65,000) | OD615 | AID 573 | growth inhibition, % at 10 µM (by protocol);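 active = growth inhibition at or above a cutoff equal to the mean over every tested compound plus 3 SD, cut at about 60% in these data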;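 also: growth measured after 20 h incubation at 37 °C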
#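 Test system: E. coli BW25113 ΔtolC::kan bacteria | Medium: Kanamycin-containing LB broth (50 µg/mL) | Dosing: One dose of 10 µM final | Times: 20 h incubation with compound, 37 °C | Detection: Optical density read at 615 nm | Read-out basis: Percent growth inhibition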
# M1 antagonist: M1 muscarinic receptor (rat) antagonism; P08482; CHO-M1 cells, Fluo-4 calcium, ACh EC80 antagonist mode; stronger effect = lower value; B-score at 10 µM; actives 3.4% (n = 64,000);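 active = calcium fluorescence response, raw or row-and-column corrected B-score, differing from the plate sample mean either way at a set confidence level, mostly lower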
# Target sequence (P08482 whole entry, looked up): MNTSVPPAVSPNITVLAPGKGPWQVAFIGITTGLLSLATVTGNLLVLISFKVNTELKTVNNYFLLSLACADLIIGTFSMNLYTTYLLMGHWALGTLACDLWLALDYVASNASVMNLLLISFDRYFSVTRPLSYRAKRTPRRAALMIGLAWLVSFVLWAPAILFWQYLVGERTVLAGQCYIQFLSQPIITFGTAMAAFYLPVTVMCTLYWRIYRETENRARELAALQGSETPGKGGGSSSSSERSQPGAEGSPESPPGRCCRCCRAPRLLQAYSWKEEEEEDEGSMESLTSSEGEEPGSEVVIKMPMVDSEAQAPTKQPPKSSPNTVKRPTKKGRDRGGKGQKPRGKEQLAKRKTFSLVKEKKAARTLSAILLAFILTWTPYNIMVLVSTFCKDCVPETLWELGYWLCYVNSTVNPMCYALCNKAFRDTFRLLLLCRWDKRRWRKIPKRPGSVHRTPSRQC
# Hsp90 block: displaces geldanamycin probe from tumor Hsp90 | inhibition, % at 30 µM | NCI-N417 lysate Hsp90, Cy3B-geldanamycin FP displacement | actives 0.35% (n = 64,000) | AID 429;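 active = inhibition above 50%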;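 also: 0% = tracer plus lysate wells and 100% = tracer alone without lysate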
# Ecoli WT expand: blocks growth of wild type E. coli BW25113. AID 710. actives 0.15% (n = 98,000). OD600 absorbance. growth inhibition, % at 100 µM;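 active = growth inhibition above about 50% at one test dose, limit read from the data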;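 also: growth measured after 20 h incubation at 37 °C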
# M1 ag confirm: confirmation of rat M1 muscarinic receptor agonists | actives 19% (n = 1,700) | shares compounds with M1 ag | AID 1488 | fluorescence change (max-min) at 10 µM | CHO-M1 cells, Fluo-4 calcium fluorescence, agonist mode; actives lie on both sides;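 active = fluorescence change differs from the solvent-only DMSO control mean at a set confidence level in both duplicate runs; inconclusive = differs from solvent-only control mean in just one of two runs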;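 also: an EC20 dose of acetylcholine follows compound addition during the same imaging run; raw fluorescence intensity difference in instrument units with no normalization to controls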
# M4 ag counter: counter-screen for M1 agonists: activity at rat M4 receptor | shares compounds with M1 ag | CHO M4/Gqi5 cells, Fluo-4 calcium fluorescence, agonist mode; actives lie on both sides | fluorescence change (max-min) at 10 µM | actives 9% (n = 1,700);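 active = fluorescence change differing from the plate's solvent-only control wells at 99.7% confidence in both duplicates, whether higher or lower; inconclusive = differs from solvent controls in only one of two duplicates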
# Starred values were filed as active, the others as inactive; i = inactive; ? = inconclusive; · = no result shown. Sampled rows, rich in hits. Any-hit rate of the full collection: about 5.1%.
SMILES,M1 ag,BAP1 block,tolC growth inh,M1 antagonist,Hsp90 block,Ecoli WT expand,M1 ag confirm,M4 ag counter
CC1CCc2cccc3c2N1c1cc(C#N)c(C#N)cc1O3 (stereo not given),11.4*,i,23.0,0.0294,-3.9,-7.0,?,-16.1
COc1ccc(CN(C2CCCC2)S(=O)(=O)c2ccc(-n3cnnn3)c(OC)c2)cc1OC,1.55,i,5.0,-0.167,-0.8,-7.0,·,·
COc1cc2c(cc1OC)CN(C(=O)C1Cc3ccccc3CN1S(=O)(=O)c1ccc(F)cc1)CC2 (stereo not given),·,i,·,·,·,·,·,·
C=C(C)CSc1nnc2n(C)c(=O)c3c4c(sc3n12)CCC4,3.48*,i,11.6,0.00448,-2.1,3.0,-19.2,?
CC(=S)Nc1ccc(-c2ccccc2)s1,·,i,·,·,·,·,·,·
CSc1ccc(S(=O)(=O)N(CC(=O)N2CCCC2)c2ccc(C)cc2)cc1,·,i,·,·,·,·,·,·
COc1ccc(-c2cc(C(F)(F)F)nc(SCCC(=O)Nc3cc(C)on3)n2)cc1,1.74,i,-13.1,-0.404,-1.1,-9.0,·,·
COCCNC(=S)NNC(=O)c1ccco1,·,·,·,·,·,-2.0,·,·
Oc1ccc(CNc2ccc(F)cc2)c2cccnc12,21.9*,i,3.3,0.0369,16.5,6.0,-20.1,?
CC(=O)c1cccc(-n2nnnc2SCC(=O)Nc2cccc(NC(=O)c3ccco3)c2)c1,3.6*,i,18.9,-0.13,-2.8,-9.0,-27.6,?
Cc1nc2ncnn2c(C)c1CCC(=O)NCCCN1CCN(c2cccc(Cl)c2)CC1,2.6*,i,-7.5,-1.15,-3.2,-4.0,?,-36.2
CNC(=O)c1ccc(-c2sc3nc(N4CCOCC4)c4c(c3c2N)CC(C)(C)OC4)o1,·,·,·,·,·,-7.0,·,·
COc1ccc(CCNC(=O)c2ccc3nc(-c4ccco4)c(-c4ccco4)nc3c2)cc1OC,8.51*,i,27.3,-1.04,-5.3,-12.0,-1.94,-18.6
Cc1ccc2nc(NC3=NCN(C4CCCCC4)CN3)nc(C)c2c1,-0.0962,i,-20.9,-0.36,-0.3,·,·,·
O=[N+]([O-])c1ccc(O)c(C=Nc2ccccc2-c2nc3ccccc3s2)c1,·,i,·,·,·,·,·,·
O=S(=O)(Nc1ccc2nc(C(F)(F)F)[nH]c2c1)c1ccccc1,2.43*,i,33.8,-0.224,2.2,32.0,-19.9,-31.8
COc1ccc(Cl)cc1CN1CCN(c2nc(C)cc(C)c2C#N)CC1,7.45*,i,96.9*,0.00974,-4.0,1.0,20.8,5.9
O=C(Nc1ccc2oc(Cc3ccc(Cl)cc3)nc2c1)c1cccc(Cl)c1,·,i,·,·,·,·,·,·
CCOC(=O)CC1=C(C(=O)OCC)C(c2ccc(OC)cc2OC)C(C#N)=C(N)O1 (stereo not given),6.99*,i,-7.6,1,-4.3,22.0,-1.69,-43.2
CCCc1cc2c(=O)c(-c3cc4ccccc4o3)c(C)oc2cc1OC,·,i,·,·,·,·,·,·
Cc1cccc(N2CCN(C(=O)C3CCN(S(=O)(=O)c4cccc5cccnc45)CC3)CC2C)c1 (stereo not given),8.62*,i,4.2,-1.85,-3.0,2.0,-11.6,?
Cn1c(=O)c(NCCO)c2c3c(cccc31)C(=O)c1ccccc1-2,388*,i,25.2,-13.2*,135.2*,-5.0,3131*,2588*
CC(C)CNC(=O)c1nn2c(C(F)(F)F)cc(-c3cccs3)nc2c1Br,·,i,·,·,·,·,·,·
Cc1ccc2ncnc(Nc3ccc(I)cc3)c2c1,·,i,·,·,·,·,·,·
COc1ccc(/C(O)=C2/C(=O)C(=O)N(CCCN(C)C)C2c2cccnc2)cc1 (stereo not given),0.225,i,-27.9,0.0429,-1.3,·,·,·
SMILES,M1 ag,BAP1 block,tolC growth inh,M1 antagonist,Hsp90 block,Ecoli WT expand,M1 ag confirm,M4 ag counter
Cc1ccc(N2C(=O)c3cccc4c(N5CCN(C)CC5)ccc(c34)C2=O)c2cccnc12,405*,i,-4.5,-3.08*,-10.4,-1.0,956*,1220*
Cc1cc(N2CCN(c3ccccc3)CC2)n2c(n1)nc1ccccc12,7.49*,i,23.1,-0.407,-17.2,10.0,-31.7*,-63.1
O=C(CN1C(=O)c2ccccc2C1=O)Nc1ccccc1Br,·,i,·,·,·,·,·,·
O=C(O)CNC(=O)c1cncc(O)c1,·,i,·,·,·,·,·,·
CCOC(=O)C1CCCN(C(=O)Cc2c(C(=O)O)[nH]c3ccccc23)C1 (stereo not given),4.63*,·,-0.6,0.809,·,-3.0,41.1,-24.3
COc1cc(NC(=O)c2ccco2)c(OC)cc1NC(=O)CSc1nnc(-c2cccs2)n1C,6.19*,i,-4.5,-0.799,-1.7,5.0,-32.5*,?
Cn1c(=O)n(C/C=C/c2ccccc2)c(=O)c2c1nc1n2CCCN1Cc1ccccc1,0.0798,i,23.5,0.264,1.4,-8.0,·,·
O=C(O)c1ccc(CSCc2ccccc2F)o1,6.81*,i,14.1,-1.15,-1.9,-6.0,-23.4,-31.6
CCOc1ccc(/C=c2\sc3nc(-c4ccco4)nn3c2=O)cc1OCC,105*,i,8.7,0.156,-1.0,-14.0,?,47.2
O=C(C1CCN(c2nnc(-n3cccc3)s2)CC1)N1CCN(Cc2ccc3c(c2)OCO3)CC1,-2.61*,i,2.9,-1.31,-0.7,-1.0,-11.7,-61.6
O=C(Nc1ccc2c(c1)OCO2)C1CCCN(S(=O)(=O)Cc2ccccc2)C1 (stereo not given),3.91*,i,-10.2,-2.54*,7.5,-5.0,5.34,-23.6
COc1ccc(Br)cc1C(=O)Nc1ccc(Cl)cn1,·,i,·,·,·,·,·,·
CCn1c(SCC(=O)Nc2ccccc2N2CCCCC2)nc2c1c(=O)n(C)c(=O)n2C,1.97*,i,34.0,-1.29,1.3,2.0,-16.6,-12.9
CCCCOc1[nH]c2nc(-c3ccco3)n(Cc3ccco3)c(=N)c2c1C#N,14.8*,i,77.8*,-0.0323,-1.6,-2.0,18.3,6.15
CC(C)OC(=O)c1cn(-c2ccccc2)nc1-c1ccco1,4.4*,·,10.8,-1.07,-7.7,2.0,-16.1,-39.7
CN1CCN(C(=O)c2cc3nc(-c4ccccc4)cc(-c4ccccc4)n3n2)CC1,·,·,·,·,·,-16.0,·,·
Cc1cc(C2(c3ccc(O)c(C)c3)CCC(C)CC2)ccc1O,·,i,·,·,·,·,·,·
Cc1ccc(-n2nc3c(c2NC(=O)c2cc(Cl)ccc2[N+](=O)[O-])CSC3)cc1,·,i,·,·,·,·,·,·
